# Experimental data reported in ChEMBL document CHEMBL1146598, “Synthesis and structure-activity relationship of mannose-based peptidomimetics selectively blocking integrin alpha4beta7 binding to mucosal addressin cell adhesion molecule-1” (J Med Chem, 2003).
# Target: Integrin alpha-4/beta-1 (Homo sapiens) (UniProt P05556+P13612)
# Test: In vitro inhibition of Jurkat cell (alpha4-beta1) cell adhesion to vascular cell adhesion molecule-1.
# Assay type: functional, cell-based
# Summary of the method: (§1)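 Jurkat cells (α4β1+, α4β7−) are Hoechst H33342-labelled (6 µg/mL), then preincubated with compound 10 min at 37 °C at 8 × 10^5 cells/mL. Adhesion runs 30 min at 37 °C to VCAM-IgG (293T transfectant supernatant) captured on donkey anti-human IgG, in RPMI/1% BSA/1 mM Ca2+, Mg2+. Unbound cells are spun off inverted (50 g, 10 min); adhesion is read by fluorescence; IC50 from curves.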
row,Adhesion [%],Structure (SMILES)
1,100,COC1C(COC(C)C)O[C@@H](OCC(=O)O)C(OCCO)[C@H]1OC (stereo not given in full)
2,86,COC1C(COCC(C)C)O[C@@H](OCC(=O)O)C(OCc2ccccc2)[C@H]1OC (stereo not given in full)
3,82,CO[C@@]12O[C@@H]3[C@H](OCCO)[C@H](OCC(=O)O)O[C@H](COCC(C)C)[C@H]3O[C@@]1(OC)c1ccccc1-c1ccccc12
4,100,COC12CCCC[C@]1(OC)O[C@H]1C(O2)C(COC(C)C)O[C@@H](OCC(=O)O)[C@@H]1OCc1ccccc1 (stereo in doubt; form 2) [listing 1 of 2 here]
5,100,COC1C(COCC(C)C)O[C@@H](OCC(=O)O)[C@H](OCc2ccccc2)[C@H]1OC (stereo not given in full)
6,92,COC1C(COC(C)C)O[C@@H](OCC(=O)O)[C@H](OCc2ccccc2)[C@H]1OC (stereo not given in full)
7,100,COC1C(CCC(C)C)O[C@@H](OCC(=O)O)C(OCc2ccccc2)[C@H]1OC (stereo not given in full)
8,98,COC1C(COC(C)C)O[C@@H](OCC(=O)O)[C@H](OCCO)[C@H]1OC (stereo not given in full)
9,100,COC1C(CC(C)C)O[C@@H](OCC(=O)O)C(OCc2ccccc2)[C@H]1OC (stereo not given in full)
10,86,COC1C(COC(C)C)O[C@@H](OCC(=O)O)C(OCc2ccccc2)[C@H]1OC (stereo not given in full)
11,77,CO[C@]12CCCC[C@@]1(OC)OC1[C@H](COCC(C)C)O[C@@H](OCC(=O)O)[C@H](OCc3ccccc3)[C@H]1O2 (stereo in doubt; form 2) [listing 1 of 2 here]
12,100,COC1C(CC(C)C)O[C@@H](OCC(=O)O)[C@H](OCc2ccccc2)[C@H]1OC (stereo not given in full)
13,97,COC1C(CCC(C)C)O[C@@H](OCC(=O)O)[C@H](OCc2ccccc2)[C@H]1OC (stereo not given in full)
14,10,CC(C)C[C@H](NC(=O)c1cc2ccccc2cn1)C(=O)N[C@@H](CC(=O)O)C(=O)N[C@H](C(N)=O)[C@@H](C)O
15,81,CO[C@@]12O[C@H]3[C@H](O[C@@]1(OC)c1ccccc1-c1ccccc12)[C@@H](COCC(C)C)OC(OCC(=O)O)[C@H]3OCCO (stereo not given in full)
16,100,COC1C(COCC(C)C)O[C@@H](OCC(=O)O)[C@H](OCCO)[C@H]1OC (stereo not given in full)
17,52,CC[C@H](C)[C@@H]1NC(=O)[C@@H](CCC(N)=O)NC(=O)[C@H](N)CSSC[C@H](C(=O)O)NC(=O)[C@H]2CCCN2C(=O)[C@H](CO)NC(=O)[C@@H](CC(=O)O)NC1=O
18,100,COC12CCCC[C@]1(OC)O[C@H]1C(O2)C(COC(C)C)O[C@@H](OCC(=O)O)[C@@H]1OCc1ccccc1 (stereo in doubt; form 1) [listing 1 of 2 here]
19,89,CO[C@]12CCCC[C@@]1(OC)OC1[C@H](COCC(C)C)O[C@@H](OCC(=O)O)[C@H](OCc3ccccc3)[C@H]1O2 (stereo in doubt; form 1) [listing 1 of 2 here]

# Tested on: not listed separately
# Test: In vitro inhibition of 38-beta7 (alpha4-beta7) cell adhesion to mucosal addressin cell adhesion molecule-1.
# Assay type: functional
# Summary of the method: (§2)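 38C13β7 lymphoma cells (α4β7+) labelled with H33342 dye (6 µg/mL), 8 × 10^5 cells/mL in adhesion buffer (Click's RPMI, 1% BSA, 1.0 mM Ca2+/Mg2+). Cells are preincubated with compound 10 min at 37 °C, then adhere 30 min at 37 °C to plates carrying anti-human-IgG-captured MAdCAM-1-IgG from 293T supernatant. Nonadherent cells are removed by inverse centrifugation (50 g, 10 min); readout is fluorimetry; IC50 from curves.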
row,Structure (SMILES),Adhesion [%]
1,COC1C(COC(C)C)O[C@@H](OCC(=O)O)C(OCCO)[C@H]1OC (stereo not given in full),100
2,COC1C(COCC(C)C)O[C@@H](OCC(=O)O)C(OCc2ccccc2)[C@H]1OC (stereo not given in full),100
3,CO[C@@]12O[C@@H]3[C@H](OCCO)[C@H](OCC(=O)O)O[C@H](COCC(C)C)[C@H]3O[C@@]1(OC)c1ccccc1-c1ccccc12,80
4,COC1C(COCC(C)C)O[C@@H](OCC(=O)O)[C@H](OCc2ccccc2)[C@H]1OC (stereo not given in full),100
5,COC1C(COC(C)C)O[C@@H](OCC(=O)O)[C@H](OCc2ccccc2)[C@H]1OC (stereo not given in full),100
6,COC1C(CCC(C)C)O[C@@H](OCC(=O)O)C(OCc2ccccc2)[C@H]1OC (stereo not given in full),100
7,COC1C(COC(C)C)O[C@@H](OCC(=O)O)[C@H](OCCO)[C@H]1OC (stereo not given in full),100
8,COC12CCCC[C@]1(OC)O[C@H]1C(O2)C(COC(C)C)O[C@@H](OCC(=O)O)[C@@H]1OCc1ccccc1 (stereo in doubt; form 1) [listing 2 of 2 here],100
9,COC12CCCC[C@]1(OC)O[C@H]1C(O2)C(COC(C)C)O[C@@H](OCC(=O)O)[C@@H]1OCc1ccccc1 (stereo in doubt; form 2) [listing 2 of 2 here],76
10,CO[C@]12CCCC[C@@]1(OC)OC1[C@H](COCC(C)C)O[C@@H](OCC(=O)O)[C@H](OCc3ccccc3)[C@H]1O2 (stereo in doubt; form 1) [listing 2 of 2 here],90
11,COC1C(CC(C)C)O[C@@H](OCC(=O)O)C(OCc2ccccc2)[C@H]1OC (stereo not given in full),100
12,COC1C(COC(C)C)O[C@@H](OCC(=O)O)C(OCc2ccccc2)[C@H]1OC (stereo not given in full),100
13,COC1C(CC(C)C)O[C@@H](OCC(=O)O)[C@H](OCc2ccccc2)[C@H]1OC (stereo not given in full),100
14,COC1C(CCC(C)C)O[C@@H](OCC(=O)O)[C@H](OCc2ccccc2)[C@H]1OC (stereo not given in full),100
15,CC(C)C[C@H](NC(=O)c1cc2ccccc2cn1)C(=O)N[C@@H](CC(=O)O)C(=O)N[C@H](C(N)=O)[C@@H](C)O,10
16,CO[C@@]12O[C@H]3[C@H](O[C@@]1(OC)c1ccccc1-c1ccccc12)[C@@H](COCC(C)C)OC(OCC(=O)O)[C@H]3OCCO (stereo not given in full),76
17,COC1C(COCC(C)C)O[C@@H](OCC(=O)O)[C@H](OCCO)[C@H]1OC (stereo not given in full),100
18,CO[C@]12CCCC[C@@]1(OC)OC1[C@H](COCC(C)C)O[C@@H](OCC(=O)O)[C@H](OCc3ccccc3)[C@H]1O2 (stereo in doubt; form 2) [listing 2 of 2 here],15

# Target: T1, Integrin beta-7 (Homo sapiens, UniProt P13612+P26010)
# T1 sequence (P26010 whole entry): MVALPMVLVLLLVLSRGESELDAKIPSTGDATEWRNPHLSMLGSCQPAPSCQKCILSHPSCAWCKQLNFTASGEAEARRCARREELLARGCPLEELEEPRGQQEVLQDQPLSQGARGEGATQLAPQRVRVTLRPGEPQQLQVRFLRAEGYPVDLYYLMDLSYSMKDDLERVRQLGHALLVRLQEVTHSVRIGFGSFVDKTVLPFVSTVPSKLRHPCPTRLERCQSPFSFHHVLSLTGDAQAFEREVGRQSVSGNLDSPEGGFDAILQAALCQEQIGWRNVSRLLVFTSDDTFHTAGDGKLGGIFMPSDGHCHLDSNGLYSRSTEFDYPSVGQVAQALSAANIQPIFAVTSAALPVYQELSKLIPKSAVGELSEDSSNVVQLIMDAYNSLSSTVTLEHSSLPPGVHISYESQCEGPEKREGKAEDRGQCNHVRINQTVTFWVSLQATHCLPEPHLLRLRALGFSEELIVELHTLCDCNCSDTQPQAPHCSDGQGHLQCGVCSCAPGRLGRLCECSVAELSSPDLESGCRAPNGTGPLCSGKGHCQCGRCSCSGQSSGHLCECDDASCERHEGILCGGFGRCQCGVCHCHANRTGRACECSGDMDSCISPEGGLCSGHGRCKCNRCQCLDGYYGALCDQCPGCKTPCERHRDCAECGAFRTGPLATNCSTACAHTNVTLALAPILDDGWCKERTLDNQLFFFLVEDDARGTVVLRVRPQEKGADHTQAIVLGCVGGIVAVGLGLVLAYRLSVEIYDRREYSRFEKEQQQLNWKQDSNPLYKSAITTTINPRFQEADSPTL
# Test: Inhibition of alpha4-beta7 interaction to mucosal addressin cell adhesion molecule-1 (MAdCAM-1) was determined
# Assay type: functional
# Summary of the method: as §2
row,IC50 [µM],Structure (SMILES)
1,280,CC(C)C[C@H](NC(=O)c1cc2ccccc2cn1)C(=O)N[C@@H](CC(=O)O)C(=O)N[C@H](C(N)=O)[C@@H](C)O
2,420,CO[C@]12CCCC[C@@]1(OC)OC1[C@H](COCC(C)C)O[C@@H](OCC(=O)O)[C@H](OCc3ccccc3)[C@H]1O2 (stereo in doubt; form 2) [listing 2 of 2 here]

# Target: Integrin beta-1 (Homo sapiens, UniProt P05556)
# Test: Inhibition of alpha4-beta1 interaction to vascular cell adhesion molecule-1 (VCAM-1) was determined
# Assay type: functional
# Summary of the method: as §1
# Sequence of Integrin beta-1 (P05556 whole entry): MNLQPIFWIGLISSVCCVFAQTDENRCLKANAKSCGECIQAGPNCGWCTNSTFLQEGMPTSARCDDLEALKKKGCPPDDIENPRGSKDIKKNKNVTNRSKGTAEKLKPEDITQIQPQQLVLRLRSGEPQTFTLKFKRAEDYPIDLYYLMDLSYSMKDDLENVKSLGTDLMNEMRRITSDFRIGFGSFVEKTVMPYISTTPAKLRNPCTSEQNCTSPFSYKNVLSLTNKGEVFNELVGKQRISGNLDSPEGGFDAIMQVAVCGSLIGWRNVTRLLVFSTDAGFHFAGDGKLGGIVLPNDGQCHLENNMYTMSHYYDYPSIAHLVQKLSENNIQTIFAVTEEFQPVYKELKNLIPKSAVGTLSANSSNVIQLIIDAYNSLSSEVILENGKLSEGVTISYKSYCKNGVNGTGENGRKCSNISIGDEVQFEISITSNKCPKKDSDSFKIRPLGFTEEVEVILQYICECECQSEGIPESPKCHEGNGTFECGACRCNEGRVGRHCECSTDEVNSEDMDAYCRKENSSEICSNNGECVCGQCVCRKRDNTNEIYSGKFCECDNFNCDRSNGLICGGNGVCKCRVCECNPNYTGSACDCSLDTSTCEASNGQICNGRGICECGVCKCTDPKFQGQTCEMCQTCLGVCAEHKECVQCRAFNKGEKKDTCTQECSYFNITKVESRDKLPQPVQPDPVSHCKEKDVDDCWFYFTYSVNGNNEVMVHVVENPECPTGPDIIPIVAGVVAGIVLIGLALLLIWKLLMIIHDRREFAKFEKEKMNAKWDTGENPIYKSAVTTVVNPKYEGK
row,IC50 [µM],Structure (SMILES)
1,1440,CC[C@H](C)[C@@H]1NC(=O)[C@H](CCC(N)=O)NC(=O)[C@@H](N)CSSC[C@@H](C(=O)O)NC(=O)[C@@H]2CCCN2C(=O)[C@H](CO)NC(=O)[C@H](CC(=O)O)NC1=O
